Source: PubChem (Broad Institute)
T cruzi growth-1 – blocks T. cruzi growth in NIH3T3 culture | inhibition, % at 8.34 µM | T. cruzi beta-gal in NIH3T3, GalScreen luminescence, 90 h | AID 624255 | 5.9% of 77,000 active;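 active means mean inhibition above about 93%, with at least 55% of replicates each passing it, limit read from the data, passing the limit was not always enough; inconclusive means only one of those two conditions holds; inactive means neither condition holds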
IDH1 mut inh – IDH1 R132H (human) inhibition; inhibition, % at 10 µM; 0.18% of 70,000 active; O75874; IDH1 R132H reductase, diaphorase/resazurin fluorescence, 60 min; AID 624101; in the data active means inhibition above about 34%; inconclusive means no clear call, values can overlap the other calls; inactive means below about 11%;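 further: 0% = DMSO and 100% = no enzyme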
Target sequence (O75874 whole entry R132H): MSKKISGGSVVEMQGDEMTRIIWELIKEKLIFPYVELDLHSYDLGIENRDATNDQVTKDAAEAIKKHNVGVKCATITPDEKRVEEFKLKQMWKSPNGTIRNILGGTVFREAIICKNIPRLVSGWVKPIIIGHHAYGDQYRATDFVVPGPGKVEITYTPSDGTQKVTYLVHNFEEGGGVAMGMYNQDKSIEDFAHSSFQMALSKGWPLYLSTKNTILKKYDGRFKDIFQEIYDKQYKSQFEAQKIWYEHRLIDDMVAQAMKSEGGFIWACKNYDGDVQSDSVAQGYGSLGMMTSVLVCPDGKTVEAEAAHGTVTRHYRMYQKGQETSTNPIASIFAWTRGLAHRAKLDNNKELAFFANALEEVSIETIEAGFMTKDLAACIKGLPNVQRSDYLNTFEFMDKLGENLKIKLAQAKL
KDM4C inh – inhibitors of human demethylase GASC-1 KDM4C | GST-KDM4C 2-372, H3K9me3 peptide, LANCE TR-FRET | AID 720574 | Q9H3R0 | 0.15% of 96,000 active | inhibition, % at 12.5 µM;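 active means mean replicate inhibition above about 25%, with at least 55% of replicates also reaching it, limit read from the data, passing the limit was not always enough; inconclusive means only one of those two conditions met; inactive means neither condition met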
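Material: GST-tagged GASC-1 (JMJD2C) catalytic fragment, aa 2-372 / Quantity: enzyme final amount 10 nM / Medium: HEPES buffer, pH 7.5, plus ascorbate / Doses: one test concentration per compound / Incubation: 30 min reaction, 60 min detection, RT / Measured by: LANCE TR-FRET / Read-out: inhibition from TR-FRET ratio decrease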
Pf Dd2 inh – blocks growth of Plasmodium falciparum Dd2 parasites | P. falciparum Dd2 growth, SYBR Green, 72 h; hits give low values | activity change, % at 10 µM | 2.3% of 94,000 active; in the data active means activity change below about -80%; inconclusive means no clear call, values can overlap the other calls
T cruzi growth-2 – blocks T. cruzi growth in NIH3T3 host cells; shares compounds with T cruzi growth-1; T. cruzi beta-gal in NIH3T3, GalScreen luminescence, 90 h; inhibition, % at 8.35 µM; 72% of 5,600 active;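 active means mean replicate inhibition above about 95% and at least 55% of replicates individually reaching it, limit read from the data; inconclusive means only one of the two criteria is met; inactive means neither criterion is met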
T cruzi growth-3 – inhibitors of T. cruzi proliferation; 21% of 5,600 active; AID 651740; shares compounds with T cruzi growth-1; T. cruzi beta-gal in NIH3T3, GalScreen luminescence, 90 h; inhibition, % at 2.09 µM;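 active means mean inhibition above about 95%, with at least 55% of replicates also reaching it, limit read from the data; inconclusive means meets just one of the two conditions; inactive means meets neither condition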;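 further: plate controls were neutral control median for no effect and positive control median for full effect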
3T3 cytotox – cytotoxicity in mouse NIH/3T3 fibroblasts; cytotoxicity (signal decrease), % at 8.35 µM; 14% of 5,600 active; AID 651742; NIH/3T3 viability, CellTiter-Glo ATP luminescence, 90 h; shares compounds with T cruzi growth-1;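 active means mean signal decrease across replicates above about 35% based on untreated-well scatter, with enough replicates individually passing, limit read from the data; inconclusive means no rule stated though some were filed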;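 further: 0% = median of neutral control wells and 100% = median of positive control wells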
NIH3T3 tox 2 – cytotoxicity in mouse NIH/3T3 fibroblasts. inhibition, % at 24.9 µM. 56% of 5,600 active. shares compounds with T cruzi growth-1. NIH/3T3 viability, CellTiter-Glo ATP luminescence, 90 h;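 active means mean loss of cell viability signal at or above a set limit, and enough replicates individually reaching it; inconclusive means meets only the mean limit or only the replicate share; inactive means meets neither condition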;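 further: 0% = median of neutral control wells and 100% = median of positive control wells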
Numbers without * were called inactive; ? = inconclusive; . = not tested or not shown. Compounds with a hit are over-represented: about 5.8% of the library has one in this group of screens.

SMILES	T cruzi growth-1	IDH1 mut inh	KDM4C inh	Pf Dd2 inh	T cruzi growth-2	T cruzi growth-3	3T3 cytotox	NIH3T3 tox 2
O=C(C1CCCCC1)N1C[C@@H]2[C@H](c3ccccc31)[C@H](CO)N2Cc1ccccc1Cl	105*	.	0	-28	99*	15	21	-11
Cc1ccccc1S(=O)(=O)N1CCCCN2[C@H](CO)[C@H](c3ccc(-c4cccc(F)c4)cc3)[C@@H]2C1	81	.	-2	-14	.	.	.	.
COc1ccc(S(=O)(=O)N(C)C[C@H]2OCc3ccccc3-c3c(n(C)c4ccccc34)C(=O)N([C@H](C)CO)C[C@H]2C)cc1	61	-1	1	-72	.	.	.	.
C[C@H](CO)N1C[C@H](C)[C@H](CN(C)C(=O)Nc2ccccc2)Oc2c(NC(=O)Nc3cccc4ccccc34)cccc2C1=O	110*	0	1	-24	107*	81	8	41*
C[C@@H]1CCCCO[C@@H](CN(C)C(=O)Nc2cccc3ccccc23)[C@H](C)CN([C@@H](C)CO)C(=O)c2cc(NS(=O)(=O)c3ccc(F)cc3)ccc2O1	105*	.	-1	-36	101*	66	7	3
C[C@@H]1CCCCO[C@H](CN(C)S(=O)(=O)c2cccs2)[C@H](C)CN([C@@H](C)CO)C(=O)c2cc(NC(=O)Nc3ccc(C(F)(F)F)cc3)ccc2O1	?	.	-1	-74	104*	113*	9	4
C[C@H](CO)N1C[C@H](C)[C@@H](CN(C)C(=O)Nc2cccc(C(F)(F)F)c2)OCc2ccccc2-c2ccccc2C1=O	51	0	2	-65	.	.	.	.
CC(C)C#Cc1ccc2c(c1)O[C@H](CN(C)C(=O)C1CCC1)[C@H](C)CN([C@H](C)CO)S2(=O)=O	82	.	0	-23	.	.	.	.
COc1cccc(S(=O)(=O)N(C)C[C@@H]2Oc3ncc(C#CCC(C)C)cc3C(=O)N([C@H](C)CO)C[C@@H]2C)c1	-22	.	-1	-15	.	.	.	.
CCn1c(SCC(=O)Nc2sc3c(c2C#N)CCC(C(C)(C)C)C3)nnc1-c1cccc(C)c1 (stereo unspecified)	.	0	.	.	.	.	.	.
C[C@H]1CN([C@@H](C)CO)C(=O)c2cc(-c3cncnc3)cnc2O[C@H]1CN(C)C(=O)CN1CCOCC1	.	0	2	19	.	.	.	.
CN(CC(=O)Nc1ccccc1-c1ccccc1)S(=O)(=O)c1ccc2ccccc2c1	.	0	.	.	.	.	.	.
CC(C)C#Cc1ccc([C@@H]2[C@H]3CN(C(=O)Nc4ccccc4)CCCCN3[C@H]2CO)cc1	?	.	-1	4	87	94	88*	106*
CCS(=O)(=O)Nc1ccc2c(c1)C(=O)N(C)C[C@@H](OC)[C@H](C)CN(Cc1ccccn1)[C@@H](C)CO2	99*	0	2	40	-25	-32	-6	4
N#C[C@H]1[C@@H](c2ccc(C#CC3(O)CCCC3)cc2)[C@@H](CO)N1C(=O)C1CCC1	18	.	-1	19	.	.	.	.
CCCC#Cc1ccc([C@H]2[C@H](CO)N3CCCCN(S(=O)(=O)Cc4ccccc4)C[C@@H]23)cc1	97*	.	-2	-34	101*	61	39*	104*
COc1ccccc1-n1c(SCC(=O)c2ccc3c(c2)CCCC3)nc2ccccc2c1=O	.	0	.	.	.	.	.	.
C[C@@H]1CN([C@H](C)CO)S(=O)(=O)c2ccc(C#CCC3CCCC3)cc2O[C@@H]1CN(C)C(=O)c1ccccn1	110*	-1	0	-59	100*	29	51*	104*
COc1ccc(S(=O)(=O)N(C)C[C@@H]2OCCCC[C@@H](C)Oc3ccc(NC(=O)NC4CCCCC4)cc3C(=O)N([C@@H](C)CO)C[C@@H]2C)cc1	86	-2	0	?	.	.	.	.
CCC(=O)NC[C@@H]1[C@H](c2ccc(-c3cccc(F)c3)cc2)[C@H](CO)N1C(=O)CC	?	.	-1	12	12	-19	-8	-10
COc1ccc(S(=O)(=O)Nc2cccc3c2O[C@@H](CN(C)Cc2ccc(C(=O)Nc4ccccc4N)cc2)[C@@H](C)CN([C@@H](C)CO)C3=O)cc1	?	.	0	-45	89	83	-3	37*
O=C(C1CCCC1)N1CCCCN2[C@H](CO)[C@@H](c3ccc(-c4cccc(F)c4)cc3)[C@@H]2C1	104*	.	.	-22	98*	115*	42*	106*
CN(C)C(=O)c1cccc(-c2ccc([C@@H]3[C@@H](CO)N(C(=O)C4CCC4)[C@H]3C#N)cc2)c1	101*	.	-2	-5	-25	4	-15	1
